This is a sample that favours compounds with a hit; in the whole collection about 3.7% have one here.
GRIN3A LBD mod: binders of NR3A ligand-binding domain, primary screen, biophysical, differential scanning fluorimetry, uHTS; Glutamate receptor ionotropic, NMDA 3A (GRIN3A) ligand-binding domain; NR3A LBD differential scanning fluorimetry, Tm shift; 0% = protein alone, 100% = glycine-bound protein; Tm shift relative to glycine control, % at 25 µM; 340,000 compounds, 2.5% hits;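 active = melting temperature shift of at least 10% of the positive control shift, at one fixed dose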
procasp3 activ: activators of human procaspase-3 D3A mutant, primary screen, biochemical, absorbance, PC-3 D3A mutant, single concentration; recombinant procaspase-3 D3A, Ac-DEVD-pNA absorbance 405 nm; activation, % at 8.5 µM; 330,000 compounds, 0.11% hits;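 active = activation above the mean of all tested compounds plus 3 SD, cut at about 21% in these data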;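 also: 0% = DMSO alone and 100% = DMSO wells spiked with extra 5 µM PC-3 D3A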
Target sequence (P42574 whole entry D9A/D28A/D175A): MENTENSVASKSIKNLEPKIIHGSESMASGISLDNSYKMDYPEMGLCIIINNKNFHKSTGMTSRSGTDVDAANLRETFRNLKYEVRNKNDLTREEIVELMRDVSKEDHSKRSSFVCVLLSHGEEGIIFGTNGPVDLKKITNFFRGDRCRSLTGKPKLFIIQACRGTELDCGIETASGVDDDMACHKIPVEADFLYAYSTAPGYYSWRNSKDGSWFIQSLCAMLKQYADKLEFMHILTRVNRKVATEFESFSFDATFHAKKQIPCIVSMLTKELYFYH
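Assay system – Procaspase-3 D3A mutant, all three cleavage aspartates alanine · Controls – DMSO-only low control, 5 µM PC-3 D3A high control · Schedule – 1 h compound preincubation, 2 h substrate hydrolysis at 25 °C · Signal – 405 nm absorbance of p-nitroaniline, reads at 0 and 120 min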
proCasp7 act: procaspase-7 activators, primary screen, counter-screen for procaspase-3 activator project, biochemical, absorbance, HTS, human; Caspase-7 (Homo sapiens), P55210; recombinant procaspase-7, Ac-DEVD-pNA absorbance 405 nm; D23A/D198A/D206A triple mutant, cannot self-cleave; scale: DMSO 0, 5 µM enzyme 100; activation, % at 8.5 µM; 330,000 compounds, 0.093% hits;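 active = percent activation above the screen-wide mean plus 3 SD, cut at about 25% in these data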
Target sequence (P55210 whole entry D23A/D198A/D206A): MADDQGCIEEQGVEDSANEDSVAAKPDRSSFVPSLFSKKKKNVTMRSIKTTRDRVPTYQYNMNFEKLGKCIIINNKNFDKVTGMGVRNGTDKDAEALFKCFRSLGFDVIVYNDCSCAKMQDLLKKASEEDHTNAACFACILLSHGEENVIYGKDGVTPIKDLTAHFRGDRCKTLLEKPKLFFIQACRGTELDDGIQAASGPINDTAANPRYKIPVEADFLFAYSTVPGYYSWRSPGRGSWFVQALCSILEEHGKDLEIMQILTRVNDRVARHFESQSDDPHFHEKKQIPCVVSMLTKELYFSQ
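Material: Procaspase-7 triple mutant (PC-7 D3A) | Quantity: 2 µM procaspase-7 mutant as dispensed | Reagent: DEVD-pNA substrate | Times: 1 h preincubation, 2 h reaction | Technique: 405 nm absorbance of p-nitroaniline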
aDG glyco up: activators of alpha-DG glycosylation, primary screen, uHTS, Pro5-aDG cells, AlphaScreen; alpha-DG glycosylation AlphaScreen (IIH6); 0% Pro5, 100% B10-LARGE cell signal; activation, % at 10 µM; 360,000 compounds, 0.22% hits; AID 624168, 2012;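 active = activation of at least 8% versus controls, or a plate z-score of at least 8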;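 also: Pro5 are CHO cells carrying HIG-tagged alpha-DG that lacks glycosylation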
MPTP block: mitochondrial permeability transition pore inhibitors, primary screen, biochemical, isolated mouse mitochondria, absorbance; Ca2+ swelling absorbance, 30 min; inhibition, % at 10 µM; 360,000 compounds, 1.4% hits; AID 602449, 2012;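 active = inhibition of 50% or more, scaled per plate between neutral and stimulator controls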;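 also: 0% = DMSO wells given calcium and 100% = 1 mM EGTA wells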
Rh123 counter: fluorescence retest of MPTP screen hits in isolated mitochondria, single concentration; AID 624504, 2012; shares compounds with MPTP block; membrane potential, Rhodamine 123 fluorescence; inhibition, % at 10 µM; 5,000 compounds, 78% hits; in the data active = inhibition above about 22%;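 also: 0% = DMSO vehicle and 100% = positive control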
MPTP swell DR: mitochondrial permeability transition pore inhibitors, dose response, biochemical, absorbance, uHTS hits | shares compounds with MPTP block | isolated mitochondria swelling | IC50, µM | 780 compounds, 58% hits | AID 651561, 2012; in the data active = IC50 below about 20 µM
MPTP cs DR: fluorescent counter-screen in isolated mitochondria, dose response, counter-screen for MPTP inhibitor project, biochemical, fluorescence, uHTS hits; shares compounds with MPTP block; 780 compounds, 49% hits; isolated mitochondria counterscreen, fluorescence read-out; IC50, µM; in the data active = IC50 below about 80 µM
Active calls of the source: *; i = inactive; x = no result shown.

SMILES | GRIN3A LBD mod | procasp3 activ | proCasp7 act | aDG glyco up | MPTP block | Rh123 counter | others
O=C(/C=C/c1ccc(O)c(O)c1)c1ccccc1O | 25.0* | -12.9 | -18.1 | -0.2 | 73.3* | 62.8*
CCOc1ccc(NS(=O)(=O)c2cc(NC(=O)c3cccc(C)c3)ccc2Cl)cc1 | 9.4 | -2.6 | -2.1 | 0.6 | 88.7* | 41.2*
COc1cccc(NC(=O)NC2(C(F)(F)F)Oc3ccccc3O2)c1 | -2.3 | 2.1 | -12.6 | 0.2 | 96.7* | 83.4*
Cc1ccc(S(=O)(=O)N2CCN(C(C)C(=O)NCC(C)c3ccccc3)CC2)cc1 (configuration not stated) | 0.3 | 7.8 | 1.2 | 0.4 | -1.1 | x
COc1ccc(CN(C)c2ccc(S(=O)(=O)N3CCN(C)CC3)cc2[N+](=O)[O-])cc1OC | -2.7 | -2.3 | 3.1 | 3.2 | 97.0* | 99.0*
O=C(O)COc1ccccc1/C=N/NC(=O)c1cc(-c2ccc(Cl)cc2)nc2ccccc12 | -2.2 | 3.8 | 6.7 | -0.1 | 2.7 | x
O=C(Nc1ccc(F)cc1)Nc1ccccc1N1CCCCC1 | 2.6 | -2.6 | -0.5 | 0.1 | 85.0* | 77.4*
COc1ccc(NC(=O)NCCCN2CCN(c3cc(C)ccc3C)CC2)cc1 | 2.1 | 4.7 | -8.4 | -0.1 | 82.5* | -3.5 | MPTP swell DR=15.4*;MPTP cs DR=39.4*
C=C(C)CSc1cc(C)c(C#N)c2nc3ccccc3n12 | -25.1 | -8.9 | -3.7 | 0.1 | 53.9* | 56.4*
CCCCCc1nc2sc3c(c2c(=O)n1NC(=O)c1ccc([N+](=O)[O-])cc1)CC(C)(C)OC3 | 11.8* | 0.8 | -11.6 | 0.4 | 89.6* | 75.7*
CN(C)CCNc1oc(COc2ccc(-c3ccccc3)cc2)nc1C#N | -4.0 | -9.1 | -7.3 | 1.3 | 74.6* | -17.8 | MPTP swell DR=5.9*;MPTP cs DR=54*
CCN1CCN(C(=O)c2cc(COc3ccc4ncccc4c3)on2)CC1 | 2.1 | 0.6 | 1.6 | 5.0 | 11.0 | x
O=C(NN=Cc1ccc(O)c(O)c1)c1ccccc1 | x | x | x | 0.1 | -0.1 | x
COc1cc(/C=N/NC(=O)Cc2cccs2)c([N+](=O)[O-])cc1OC | -1.7 | -7.0 | 6.0 | -0.3 | 0.3 | x
CSCCC(C(=O)NC(C)(C)C)n1c(-c2cccc(NC(C)=O)c2)nc2ccccc21 (configuration not stated) | x | x | x | 0.5 | -0.2 | x
CCCCC(=O)Nc1cccc(-c2csc(-c3ccccc3)n2)c1 | 1.4 | -6.3 | 1.0 | 0.7 | 57.2* | 58.0*
Cc1cc(Cl)ccc1OCC(=O)Nc1ccccc1NS(=O)(=O)c1cccs1 | 14.3* | -2.3 | 6.1 | 0.1 | 51.8* | 78.0*
CCN1/C(=C/C(C)=C/c2sc3ccccc3[n+]2CC)Sc2ccccc21 | -14.4 | -35.2 | -28.8 | 0.3 | 198.7* | 67.8*
C1=C(CCNc2ncnc3c2[nH]c2ccccc23)CCCC1 | 1.0 | -0.6 | 4.6 | 3.9 | 103.6* | 82.9*
COc1ccc(-c2noc(CCC(=O)NCCCN3CCN(c4ccccc4F)CC3)n2)cc1 | -3.6 | -2.4 | 3.5 | 2.1 | 54.8* | 12.8 | MPTP swell DR=8.84*;MPTP cs DR=20.4*
CCOC(=O)CCn1cc(F)c(=O)n(Cc2ccccc2)c1=O | -0.6 | -1.8 | 1.1 | 0.1 | 2.6 | x
O=C(NCc1csc(-c2cccs2)n1)Nc1cccc(Cl)c1 | 9.3 | -2.6 | 7.9 | 0.0 | 76.2* | 81.8*
CC1(C(=O)NS(=O)(=O)c2cccc(F)c2)CCN1C(=O)Cc1cccs1 (configuration not stated) | x | x | x | 0.1 | 1.8 | x
N#Cc1ccc(NC(=S)Nc2ccccc2)cc1 | -8.1 | 0.8 | -1.2 | 0.0 | 90.0* | 92.0*
O=C(O)c1ccc(N=NNc2cccc([N+](=O)[O-])c2)cc1 | -2.4 | 1.2 | -7.0 | -0.5 | 0.4 | x
SMILES | GRIN3A LBD mod | procasp3 activ | proCasp7 act | aDG glyco up | MPTP block | Rh123 counter | others
Cc1nn(-c2ccccc2)c(N2CCCC2)c1/C=N/O | 0.1 | 2.8 | -4.8 | -0.1 | 50.2* | 0.4 | MPTP swell DR=>100;MPTP cs DR=>80
O=c1c2c(C(F)(F)F)cc(C(F)(F)F)nc2[nH]n1-c1ccccc1 | 0.4 | 2.8 | -6.4 | -0.1 | 90.0* | 67.8*
CC(NC(=O)CNC(=O)C1O[C@@H]2OC(C)(C)O[C@@H]2[C@H]2OC(C)(C)O[C@@H]12)C(=O)O (some centres not stated) | 1.1 | 6.9 | 1.3 | 0.1 | 0.9 | x
C=CC(=O)Nc1cccc(N(C)c2ccnc(Nc3ccc(N4CCN(C)CC4)cc3)n2)c1 | 3.8 | x | x | 0.3 | 101.5* | 92.8*
Cc1ccc(N(CC(O)Cn2c3ccccc3c3ccccc32)S(C)(=O)=O)cc1 (configuration not stated) | 2.9 | -11.2 | 5.5 | 0.4 | 2.3 | x
CCOc1ccc(S(=O)(=O)Nc2ccccc2C(=O)Nc2ccccc2N2CCOCC2)cc1 | -3.2 | 6.9 | -4.2 | -0.1 | 0.1 | x
CCNC(=O)C1CCCN(C(=O)c2ccccc2F)CC1 (configuration not stated) | x | x | x | -0.1 | -1.3 | x
COc1ccc(C(C(=O)NC(C)(C)C)N(C[C@H]2CC[C@@H]([C@@H]3CC[C@H](CO)O3)O2)C(=O)c2ccccc2)cc1 (some centres not stated) | 2.1 | -6.6 | -3.6 | -0.1 | 1.5 | x
Cc1ccc(NC(=O)CCCSc2nc3ccccc3[nH]2)cc1 | -4.3 | 10.7 | 5.5 | 1.0 | 6.4 | x
CCCOc1ccc(C(=O)NC(=S)NNC(=O)c2c(-c3ccccc3)noc2C)cc1 | -0.4 | -14.7 | -11.7 | 0.7 | 68.8* | 8.5
COCCNc1nc(NCCOC)c2sc(-c3ccccc3)cc2n1 | x | x | x | 0.8 | 0.9 | x
C=CCc1cccc(CNc2nc3ccccc3n2CCC)c1O | 8.7 | 1.4 | -1.0 | 1.2 | 51.6* | 53.3*
COCCNC(=O)C1(C)CCCN(Cc2ccc(Cl)nc2)C1 (configuration not stated) | x | x | x | -0.3 | -1.4 | x
